Reference: ChEMBL document CHEMBL1137302 (J Med Chem, 2006)
Calls of active or inactive are those of the source. The rule behind the calls is not given here.

Assays:
[1] = Agonist activity at ferret D4 receptor in HEK293 cells coexpressing G-alpha-qo5 by FLIPR; format: functional, cell-based, Mustela putorius furo; conditions: Mustela putorius
Outline: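 HEK cells cotransfected with ferret D4 receptor and chimeric G protein Gqo5, with receptor activation read as a calcium flux signal on FLIPR. EC50 is the concentration giving half-maximal activation.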

D(4) dopamine receptor [2] = target: T1, D(4) dopamine receptor (Homo sapiens, UniProt P21917); assay: Agonist activity at human D4.4 receptor in HEK293 cells coexpressing G-alpha-qo5 by FLIPR; format: functional, cell-based
T1 sequence (P21917 whole entry): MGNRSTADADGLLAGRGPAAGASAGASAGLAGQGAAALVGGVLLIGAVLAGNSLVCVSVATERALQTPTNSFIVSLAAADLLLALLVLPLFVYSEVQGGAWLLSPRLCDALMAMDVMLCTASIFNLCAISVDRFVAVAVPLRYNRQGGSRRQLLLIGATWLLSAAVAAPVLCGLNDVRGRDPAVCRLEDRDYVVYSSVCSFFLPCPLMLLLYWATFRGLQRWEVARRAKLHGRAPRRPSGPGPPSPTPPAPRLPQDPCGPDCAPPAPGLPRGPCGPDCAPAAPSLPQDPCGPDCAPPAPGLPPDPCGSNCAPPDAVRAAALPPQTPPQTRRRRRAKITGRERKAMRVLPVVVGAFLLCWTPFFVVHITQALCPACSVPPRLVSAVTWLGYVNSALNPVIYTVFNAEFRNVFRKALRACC

Rattus norvegicus [3] = assay: Proerectile activity in rat measured as incidence of penile erection at 0.01 umol/kg, sc; format: functional
Outline: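 Conscious male rats dosed subcutaneously. Penile erection incidence scored over 60 min after injection; values are % ± SEM, with significance tested against control.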

[4] = target: T2, D(4) dopamine receptor (Homo sapiens) (UniProt P21917); assay: Activity at human D4.4 receptor in HEK293 cells co-expressing Galphaqo5 by FLIPR; format: functional, cell-based
T2 sequence (whole entry): T1 sequence (P21917 whole entry)

Rattus norvegicus [5] = assay: Blockade of ABT-670-induced erctogenic activity in rat at 10 umol/kg, ip; format: functional, organism-based
[6] = target: cGMP-specific 3',5'-cyclic phosphodiesterase (Homo sapiens) (UniProt O76074); assay: Activity at PDE5 at 10 uM
Outline: (§1)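 Broad selectivity panel (over 70 receptors, ion channels and neuronal receptors, PDE1-6 included) run at a single 10 µM concentration.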

[7] = target: Phosphodiesterase 6 (Homo sapiens) (UniProt Q13956+P18545+P35913+O43924+P16499+P51160); assay: Activity at PDE6 at 10 uM; format: protein assay; outline: as §1
Mustela putorius furo [8] = species on record: Mustela putorius furo; assay: Induction of emesis in ferret; format: functional, organism-based
[9] = target: D(2) dopamine receptor (Rattus norvegicus) (UniProt P61169); assay: Agonist activity at rat D2 receptor in HEK293 cells coexpressing G-alpha-qo5 by FLIPR relative to dopamine upto 10 uM; format: functional, cell-based
D(2) dopamine receptor (Rattus norvegicus), sequence (P61169 whole entry): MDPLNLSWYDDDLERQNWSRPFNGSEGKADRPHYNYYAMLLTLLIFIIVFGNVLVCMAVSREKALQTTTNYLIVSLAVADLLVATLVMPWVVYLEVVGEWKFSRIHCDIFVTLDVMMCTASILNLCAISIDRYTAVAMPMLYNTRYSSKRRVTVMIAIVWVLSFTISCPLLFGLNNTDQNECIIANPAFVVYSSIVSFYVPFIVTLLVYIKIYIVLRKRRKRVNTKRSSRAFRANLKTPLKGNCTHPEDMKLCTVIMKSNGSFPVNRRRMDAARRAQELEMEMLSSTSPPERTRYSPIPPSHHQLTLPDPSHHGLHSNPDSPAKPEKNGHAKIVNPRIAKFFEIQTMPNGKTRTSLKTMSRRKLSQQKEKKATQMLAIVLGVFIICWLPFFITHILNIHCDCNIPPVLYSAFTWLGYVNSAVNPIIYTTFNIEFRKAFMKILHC
Outline: (§2)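 Ca2+ flux by FLIPR in HEK cells cotransfected with the D2 receptor (human, ferret or rat) plus chimeric G protein Gqo5.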

D(2) dopamine receptor [10] = target: T3, D(2) dopamine receptor (Homo sapiens, UniProt P14416); assay: Binding affinity to human D2S receptor
T3 sequence (P14416 whole entry): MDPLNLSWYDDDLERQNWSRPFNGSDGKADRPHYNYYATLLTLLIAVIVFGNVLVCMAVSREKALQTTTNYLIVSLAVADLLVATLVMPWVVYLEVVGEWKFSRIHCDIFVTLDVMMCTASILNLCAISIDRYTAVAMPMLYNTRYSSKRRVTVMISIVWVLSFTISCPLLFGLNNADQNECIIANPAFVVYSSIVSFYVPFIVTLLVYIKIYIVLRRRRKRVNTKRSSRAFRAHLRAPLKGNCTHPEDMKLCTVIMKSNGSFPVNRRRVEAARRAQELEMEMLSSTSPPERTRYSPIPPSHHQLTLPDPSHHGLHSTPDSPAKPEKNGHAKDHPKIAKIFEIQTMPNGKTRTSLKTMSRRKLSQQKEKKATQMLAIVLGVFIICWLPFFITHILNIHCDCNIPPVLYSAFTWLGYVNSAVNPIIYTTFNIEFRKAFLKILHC

[11] = Effect on canine cardiac Purkinje fiber repolarization measured as prolongation of action potential duration at 1.6 ug/mL; format: functional, Canis lupus familiaris
Outline: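 Canine Purkinje fibres impaled with 3 M KCl microelectrodes after at least 30 min equilibration under stimulation. Bath: 131 mM NaCl, 18 mM NaHCO3, 4 mM KCl, 2 mM CaCl2. Baseline APD90 recorded at BCL 2 s, 800 and 400 ms. Each fibre then received two ascending concentrations, each with 25 min equilibration and re-recording at all three rates.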

[12] = target: cGMP-dependent 3',5'-cyclic phosphodiesterase (Homo sapiens) (UniProt O00408); assay: Activity at PDE2 at 10 uM; outline: as §1
cGMP-dependent 3',5'-cyclic phosphodiesterase (Homo sapiens), sequence (O00408 whole entry): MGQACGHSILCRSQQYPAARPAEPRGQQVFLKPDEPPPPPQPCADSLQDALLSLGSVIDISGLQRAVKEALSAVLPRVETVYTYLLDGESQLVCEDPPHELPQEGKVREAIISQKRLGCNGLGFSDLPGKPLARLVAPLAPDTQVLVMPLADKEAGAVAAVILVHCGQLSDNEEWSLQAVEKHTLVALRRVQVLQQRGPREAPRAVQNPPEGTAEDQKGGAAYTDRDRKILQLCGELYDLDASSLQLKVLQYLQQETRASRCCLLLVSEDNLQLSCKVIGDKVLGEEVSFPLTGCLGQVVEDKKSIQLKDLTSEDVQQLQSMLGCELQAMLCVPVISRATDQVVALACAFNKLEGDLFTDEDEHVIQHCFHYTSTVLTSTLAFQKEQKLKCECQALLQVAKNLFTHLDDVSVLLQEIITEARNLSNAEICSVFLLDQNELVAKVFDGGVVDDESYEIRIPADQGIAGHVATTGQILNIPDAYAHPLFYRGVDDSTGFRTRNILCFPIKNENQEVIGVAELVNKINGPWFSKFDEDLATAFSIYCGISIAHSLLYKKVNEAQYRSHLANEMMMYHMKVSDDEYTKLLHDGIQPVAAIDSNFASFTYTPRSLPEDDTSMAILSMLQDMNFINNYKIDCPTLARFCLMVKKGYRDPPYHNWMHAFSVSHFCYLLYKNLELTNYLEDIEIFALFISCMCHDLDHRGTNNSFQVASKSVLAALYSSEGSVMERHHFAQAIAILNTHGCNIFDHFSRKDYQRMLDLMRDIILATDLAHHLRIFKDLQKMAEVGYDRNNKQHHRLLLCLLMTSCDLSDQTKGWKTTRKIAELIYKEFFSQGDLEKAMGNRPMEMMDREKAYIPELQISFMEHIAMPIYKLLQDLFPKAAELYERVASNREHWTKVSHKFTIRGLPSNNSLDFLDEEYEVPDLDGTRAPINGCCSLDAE

D(2) dopamine receptor [13] = target: T3, D(2) dopamine receptor; assay: Displacement of [125I]7-OH-PIPAT from human D2L receptor expressed in HEK293 cell membrane; format: cell membranes
[14] = target: Phosphodiesterase 3 (Homo sapiens) (UniProt Q14432+Q13370); assay: Activity at PDE3 at 10 uM; format: protein assay; outline: as §1
[15] = Half life in Sprague-Dawley rat at 1 mg/kg, sc; format: ADME, organism-based; set-up: dose 1 mg/kg, route subcutaneous; conditions: in vivo
Outline: (§3)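 Single 1 mg/kg dose given iv, sc or orally to Sprague-Dawley rats, dogs and monkeys; plasma concentrations followed over time (mean ± SEM, n = 3). Cmax, AUC, half-life, clearance and bioavailability calculated from the curves.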

[16] = Half life in Sprague-Dawley rat at 1 mg/kg, po; format: ADME, organism-based; set-up: dose 1 mg/kg, route oral; conditions: in vivo; outline: as §3
D(2) dopamine receptor [17] = target: T3, D(2) dopamine receptor; assay: Agonist activity at human D2 receptor in HEK293 cells coexpressing G-alpha-qo5 by FLIPR relative to dopamine upto 10 uM; format: functional, cell-based; outline: as §2
[18] = Oral bioavailability in dog; format: ADME, organism-based, Canis lupus familiaris; conditions: in vivo; outline: as §3
[19] = target: Phosphodiesterase 4 (Homo sapiens) (UniProt P27815+Q08499+Q07343+Q08493); assay: Activity at PDE4 at 10 uM; format: protein assay; outline: as §1
[20] = Oral bioavailability in rat; format: ADME, organism-based; conditions: in vivo; outline: as §3
D(4) dopamine receptor [21] = target: T4, D(4) dopamine receptor (Rattus norvegicus, UniProt P30729); assay: Agonist activity at rat D4 receptor in HEK293 cells coexpressing G-alpha-qo5 by FLIPR; format: functional, cell-based
T4 sequence (P30729 whole entry): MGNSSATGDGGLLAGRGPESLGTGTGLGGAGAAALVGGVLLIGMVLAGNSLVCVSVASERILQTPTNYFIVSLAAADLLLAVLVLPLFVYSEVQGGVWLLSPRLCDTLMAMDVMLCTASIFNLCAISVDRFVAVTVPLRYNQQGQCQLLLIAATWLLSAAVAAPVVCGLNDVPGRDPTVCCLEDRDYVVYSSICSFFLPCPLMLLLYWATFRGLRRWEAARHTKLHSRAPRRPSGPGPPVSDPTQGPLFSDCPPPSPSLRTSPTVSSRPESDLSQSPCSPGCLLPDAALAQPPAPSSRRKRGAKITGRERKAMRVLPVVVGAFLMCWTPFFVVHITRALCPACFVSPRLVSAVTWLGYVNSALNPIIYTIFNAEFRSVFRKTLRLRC

[22] = Bioavailability in Sprague-Dawley rat at 1 mg/kg, po; format: ADME, organism-based; conditions: in vivo; outline: as §3
[23] = Oral bioavailability in monkey; format: ADME, organism-based, Macaca mulatta; conditions: rhesus monkey, in vivo; outline: as §3
[24] = target: D(3) dopamine receptor (Homo sapiens) (UniProt P35462); assay: Agonist activity at human D3 receptor in HEK293 cells coexpressing G-alpha-qo5 by FLIPR upto 10 uM; format: functional, cell-based
D(3) dopamine receptor (Homo sapiens), sequence (P35462 whole entry): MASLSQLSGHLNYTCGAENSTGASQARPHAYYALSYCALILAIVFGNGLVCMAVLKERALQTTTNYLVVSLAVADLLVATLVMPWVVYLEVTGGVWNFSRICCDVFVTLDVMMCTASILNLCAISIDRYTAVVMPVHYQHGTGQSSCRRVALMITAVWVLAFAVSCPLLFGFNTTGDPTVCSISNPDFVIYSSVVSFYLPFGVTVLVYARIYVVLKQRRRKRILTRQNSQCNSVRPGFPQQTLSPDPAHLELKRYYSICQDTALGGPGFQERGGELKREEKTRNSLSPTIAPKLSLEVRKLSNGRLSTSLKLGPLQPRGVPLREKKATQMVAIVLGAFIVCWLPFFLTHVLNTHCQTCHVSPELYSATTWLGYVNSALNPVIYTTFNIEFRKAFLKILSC

[25] = Bioavailability in Sprague-Dawley rat at 1 mg/kg, sc; format: ADME, organism-based; conditions: in vivo; outline: as §3
[26] = target: Phosphodiesterase 1 (Homo sapiens) (UniProt P54750+Q01064+Q14123); assay: Activity at PDE1 at 10 uM; format: protein assay; outline: as §1
Rattus norvegicus [27] = assay: Proerectile activity in rat measured as incidence of penile erection at 0.3 umol/kg, sc; format: functional
Outline: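 Conscious male rats were given a single subcutaneous injection and observed for penile erections over the following 60 min. The read-out was the incidence of erections, expressed as % of animals ± SEM (n = 12–32 animals per group), with significance tested against controls. The value is the maximal incidence at the maximally effective dose.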

D(4) dopamine receptor [28] = target: T1, D(4) dopamine receptor; assay: Displacement of [3H]A369508 from human D4 receptor expressed in HEK293 cell membrane; format: cell membranes
hERG = hERG (Homo sapiens, UniProt Q12809); assay: Blockade of current at hERG expressed in HEK293 cells at 3 ug/mL; format: cell-based; conditions: HEK293 cells that express hERG
hERG, sequence (Q12809 whole entry): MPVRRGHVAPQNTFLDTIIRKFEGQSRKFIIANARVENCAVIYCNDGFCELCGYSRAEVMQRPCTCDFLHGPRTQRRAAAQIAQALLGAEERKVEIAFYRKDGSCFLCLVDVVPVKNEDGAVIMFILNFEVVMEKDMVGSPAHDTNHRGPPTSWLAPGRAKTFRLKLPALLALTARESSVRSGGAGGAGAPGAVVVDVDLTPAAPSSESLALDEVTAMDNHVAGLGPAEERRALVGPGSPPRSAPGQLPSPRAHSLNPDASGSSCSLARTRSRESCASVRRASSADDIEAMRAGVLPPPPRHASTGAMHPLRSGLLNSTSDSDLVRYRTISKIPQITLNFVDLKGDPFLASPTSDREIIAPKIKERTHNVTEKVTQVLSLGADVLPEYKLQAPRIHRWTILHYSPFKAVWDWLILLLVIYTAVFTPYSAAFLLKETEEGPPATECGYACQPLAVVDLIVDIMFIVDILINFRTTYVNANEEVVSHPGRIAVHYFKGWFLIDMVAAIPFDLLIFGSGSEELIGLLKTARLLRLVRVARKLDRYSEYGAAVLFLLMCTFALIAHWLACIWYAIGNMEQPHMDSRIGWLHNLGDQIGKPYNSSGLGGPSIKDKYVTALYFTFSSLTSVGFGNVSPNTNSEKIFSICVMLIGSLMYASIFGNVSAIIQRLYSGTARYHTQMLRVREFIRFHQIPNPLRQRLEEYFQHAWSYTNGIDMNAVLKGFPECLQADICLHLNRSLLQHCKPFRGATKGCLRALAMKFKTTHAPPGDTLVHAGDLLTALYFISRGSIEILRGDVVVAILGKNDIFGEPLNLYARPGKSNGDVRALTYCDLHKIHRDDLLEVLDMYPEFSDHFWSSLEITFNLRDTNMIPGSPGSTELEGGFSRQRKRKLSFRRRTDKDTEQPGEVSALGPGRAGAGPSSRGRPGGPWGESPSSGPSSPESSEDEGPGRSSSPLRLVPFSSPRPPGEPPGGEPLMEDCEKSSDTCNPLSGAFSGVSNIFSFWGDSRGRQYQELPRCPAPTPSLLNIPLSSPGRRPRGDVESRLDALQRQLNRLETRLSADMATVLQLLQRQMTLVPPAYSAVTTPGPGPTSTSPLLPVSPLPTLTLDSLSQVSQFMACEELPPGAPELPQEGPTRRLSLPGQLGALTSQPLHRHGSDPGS
Outline: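 hERG stably expressed in HEK293 cells; whole-cell voltage clamp. Pipette: K aspartate/KCl/EGTA/MgATP, pH 7.3. Bath: NaCl-based HEPES, pH 7.4. Compound dissolved in DMSO (≤0.1%), one concentration per cell. Steps to -25 to +50 mV for 3 s, then -50 mV for 4 s, from -80 mV every 15 s; tail current measured against DMSO vehicle.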

Mustela putorius furo [29] = species on record: Mustela putorius furo; assay: Induction of nausea in ferret; format: functional, organism-based
[30] = target: T5, D(4) dopamine receptor (Rattus norvegicus) (UniProt P30729); assay: Agonist activity at rat D4 receptor in HEK293 cells co-expressing Galphaqo5 by FLIPR relative to dopamine; format: functional, cell-based
T5 sequence (whole entry): T4 sequence (P30729 whole entry)

[31] = target: T2, D(4) dopamine receptor (Homo sapiens); assay: Agonist activity at human D4.4 receptor in HEK293 cells coexpressing G-alpha-qo5 by FLIPR upto 10 uM; format: functional, cell-based
[32] = target: T2, D(4) dopamine receptor (Homo sapiens); assay: Agonist activity at human D4.4 receptor in HEK293 cells coexpressing G-alpha-qo5 by FLIPR with relative to dopamine upto 10 uM; format: functional, cell-based

SMILES: NCCc1ccc(O)c(O)c1 [DOPAMINE]
- EC50 [1]: 2.7 nM

SMILES: Cc1ccc([N+](=O)[O-])cc1NC(=O)CN1CCC(c2cccc[n+]2[O-])CC1
- EC50 (D(4) dopamine receptor [2]): 134 nM
- Activity (Rattus norvegicus [3]): 83%
- Activity ([4]; filed as agonist): Agonist

SMILES: O=c1[nH]c2ccccc2n1CCCN1CCC(n2c(=O)[nH]c3cc(Cl)ccc32)CC1
- Activity (Rattus norvegicus [5]): inactive

SMILES: Cc1cccc(NC(=O)CN2CCC(c3cccc[n+]3[O-])CC2)c1
- Activity [6]: inactive
- Activity [7]: inactive
- Activity (Mustela putorius furo [8]): inactive
- Activity [9]: inactive
- Ki (D(2) dopamine receptor [10]): > 10000 nM
- Activity [11]: 12%
- Activity [12]: inactive
- Ki (D(2) dopamine receptor [13]): > 10000 nM
- Activity [14]: inactive
- half-life [15]: 30 min
- half-life [16]: 18 min
- Activity (D(2) dopamine receptor [17]): inactive
- bioavailability [18]: 70%
- Activity [19]: inactive
- bioavailability [20]: 11%
- EC50 (D(4) dopamine receptor [21]): 57 nM
- bioavailability [22]: 11%
- bioavailability [23]: 28%
- Activity [24]: inactive
- bioavailability [25]: 61%
- Activity [26]: inactive
- Activity (Rattus norvegicus [27]): 75%
- EC50 (D(4) dopamine receptor [2]): 32 nM
- Ki (D(4) dopamine receptor [28]): 294 nM
- inhibition at 3 ug/mL (hERG): 44.8%
- Activity ([4]; filed as agonist): Agonist
- Activity (Mustela putorius furo [29]): inactive
- Efficacy [30]: 80%

SMILES: Cc1ccc(Cl)cc1NC(=O)CN1CCC(c2cccc[n+]2[O-])CC1
- EC50 (D(4) dopamine receptor [2]): 126 nM

SMILES: COc1ccc(C2CCN(CC(=O)Nc3cccc(C)c3)CC2)cc1
- Activity [31]: inactive

SMILES: CC(C)Oc1cccc(NC(=O)CN2CCC(c3cccc[n+]3[O-])CC2)c1
- EC50 (D(4) dopamine receptor [2]): 555 nM

SMILES: Cc1cccc(NC(=O)CN2CCC(c3ccccc3F)CC2)c1
- EC50 (D(4) dopamine receptor [2]): 1 nM

SMILES: Cc1cccc(NC(=O)CN2CCC(c3cccc(F)c3)CC2)c1
- EC50 (D(4) dopamine receptor [2]): 512 nM

SMILES: O=C(CN1CCC(c2cccc[n+]2[O-])CC1)Nc1cccc(Cl)c1
- EC50 (D(4) dopamine receptor [2]): 62 nM

SMILES: c1ccc(N2CCN(Cc3nc4ccccc4[nH]3)CC2)nc1
- Activity ([4]; filed as partial agonist): Partial agonist

SMILES: Cc1cc(C(=O)NCN2CCC(c3cccc[n+]3[O-])CC2)ccc1Cl
- EC50 (D(4) dopamine receptor [2]): 2460 nM

SMILES: O=C(NCN1CCC(c2cccc[n+]2[O-])CC1)c1cccs1
- Activity [32]: inactive

SMILES: Cc1cccc(C(=O)NCN2CCC(c3nccs3)CC2)c1
- EC50 (D(4) dopamine receptor [2]): 9.8 nM

SMILES: Cc1cccc(NC(=O)CN2CCC(c3ccc(O)cc3)CC2)c1
- EC50 (D(4) dopamine receptor [2]): 70 nM
- Activity ([4]; filed as partial agonist): Partial agonist
